Reference: ChEMBL document CHEMBL1133105, “Antimalarial, antitrypanosomal, and antileishmanial activities and cytotoxicity of bis(9-amino-6-chloro-2-methoxyacridines): influence of the linker” (J Med Chem, 2000)

Key:
[1] = system: Leishmania infantum; test: In Vitro evaluation for the percentage of activity towards Leishmania infantum at 3.13 uM Concentration; Toxic upon mouse primary peritoneal macrophages; format: functional, organism-based
Procedure, shortened: (§1)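 Starch-stimulated mouse peritoneal macrophages, 30 000/well, infected after 24 h with spleen-derived L. infantum amastigotes (10:1) together with 2-fold drug dilutions (12.5–1.56 µM). Incubated 7 days at 37 °C, 5% CO2. Wright-stained slides scored microscopically as % reduction of total parasite load or of infected macrophages. Uninfected treated cultures judged microscopically for macrophage toxicity.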

[2] = system: Leishmania infantum; test: Percentage of activity against Leishmania infantum at 6.25 uM; Toxic upon mouse primary peritoneal macrophages; format: functional, organism-based; procedure, shortened: as §1
[3] = system: Leishmania infantum; test: Percentage of activity against Leishmania infantum at 1.56 uM; format: functional; procedure, shortened: as §1
[4] = system: Leishmania infantum; test: Percentage of activity against Leishmania infantum at 12.5 uM Concentration; Toxic upon mouse primary peritoneal macrophages; format: functional, organism-based; procedure, shortened: as §1
[5] = system: MRC5; test: Cytotoxicity on MRC-5 cells at 12.5 uM; format: functional; conditions: Homo sapiens
Procedure, shortened: (§2)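 MRC-5 human diploid embryonic lung cells seeded at 5 000/well, washed after 24 h, then given 2-fold drug dilutions (25, 12.5, 6.25, 3.13 µM) in RPMI + 5% FCS, final DMSO below 0.5%. Incubated 7 days at 37 °C, 5% CO2. MTT colorimetric read-out, scored as % reduction of absorbance at 540 nm versus untreated controls.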

[6] = system: MRC5; test: Cytotoxicity on MRC-5 cells at 25 uM; format: functional; conditions: Homo sapiens; procedure, shortened: as §2
[7] = system: MRC5; test: Cytotoxicity on MRC-5 cells at 3.13 uM; format: functional; conditions: Homo sapiens; procedure, shortened: as §2
[8] = system: MRC5; test: Cytotoxicity on MRC-5 cells at 6.25 uM; format: functional; conditions: Homo sapiens; procedure, shortened: as §2
[9] = system: Plasmodium falciparum; test: In vitro sensitivity for Plasmodium falciparum FcB1R; format: functional, organism-based
Procedure, shortened: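 Asynchronous P. falciparum cultures in human erythrocytes (0.5% parasitemia, 1% haematocrit) exposed to serially diluted drug for 24 h at 37 °C. [3H]hypoxanthine (0.5 µCi/well) then added for a further 24 h. Uptake compared with drug-free controls on the same plate. IC50 taken from the concentration–response curve, averaged over independent experiments. DMSO ≤0.1%.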

[10] = system: Trypanosoma cruzi; test: Percentage of activity against Trypanosoma cruzi at 1.56 uM; format: functional
Procedure, shortened: (§3)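 Mouse peritoneal macrophages, 30 000/well, infected after 24 h with about 100 000 T. cruzi trypomastigotes per well plus 2-fold drug dilutions (12.5–1.56 µM). Incubated 4 days at 37 °C, 5% CO2. Methanol-fixed, Giemsa-stained and scored microscopically as % reduction of total parasite load (free trypomastigotes plus intracellular amastigotes) versus untreated controls.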

[11] = system: Trypanosoma cruzi; test: Percentage of activity against Trypanosoma cruzi at 12.5 uM; Toxic upon mouse primary peritoneal macrophages; format: functional, organism-based; procedure, shortened: as §3
[12] = system: Trypanosoma cruzi; test: In Vitro evaluation for the percentage of activity towards Trypanosoma cruzi at 3.13 uM Concentration; Toxic upon mouse primary peritoneal macrophages; format: functional, organism-based; procedure, shortened: as §3
[13] = system: Trypanosoma cruzi; test: In Vitro evaluation for the percentage of activity towards Trypanosoma cruzi at 6.25 uM Concentration; Toxic upon mouse primary peritoneal macrophages; format: functional, organism-based; procedure, shortened: as §3
[14] = system: Trypanosoma brucei; test: Percentage of activity against Trypanosoma brucei at 6.25 uM; format: functional
Procedure, shortened: (§4)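 Bloodstream-form T. brucei in HMI-9 medium, 10 000 parasites/well, exposed to 12.5, 6.25, 3.13 and 1.56 µM drug for 4 days. Read-out is % inhibition of parasite multiplication. Macrophage toxicity judged on mouse primary peritoneal macrophages.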

[15] = system: Trypanosoma brucei; test: Percentage of activity against Trypanosoma brucei at 12.5 uM; format: functional; procedure, shortened: as §4
[16] = system: Trypanosoma brucei; test: Percentage of activity against Trypanosoma brucei at 1.56 uM; format: functional; procedure, shortened: as §4
[17] = system: Trypanosoma brucei; test: Percentage of activity against Trypanosoma brucei at 3.13 uM; format: functional; procedure, shortened: as §4
[18] = system: Leishmania infantum; test: Percentage of activity against Leishmania infantum 6.25 uM; format: functional; procedure, shortened: as §1
[19] = system: Leishmania infantum; test: In Vitro evaluation for the percentage of activity towards Leishmania infantum at 12.5 uM Concentration; format: functional; procedure, shortened: as §1
[20] = system: Leishmania infantum; test: Percentage of activity against Leishmania infantum at 3.13 uM; format: functional; procedure, shortened: as §1
[21] = system: Trypanosoma cruzi; test: Percentage of activity against Trypanosoma cruzi at 12.5 uM; format: functional; procedure, shortened: as §3
[22] = system: Trypanosoma cruzi; test: Percentage of activity against Trypanosoma cruzi at 3.13 uM; format: functional; procedure, shortened: as §3
[23] = system: Trypanosoma cruzi; test: Percentage of activity against Trypanosoma cruzi at 6.25 uM Concentration; format: functional; procedure, shortened: as §3

Structure (SMILES) | IC50 [9] | Antileishmanial activity (% reduction of parasite load) [3] | cytotoxicity at 12.5 µM [5] | cytotoxicity at 25 µM [6] | cytotoxicity at 3.13 µM [7] | cytotoxicity at 6.25 µM [8] | Parasite load reduction [10] | Inhibition of parasite multiplication [14] | Inhibition of parasite multiplication [15] | Percent inhibition of parasite multiplication [16] | Parasite growth inhibition [17] | Antileishmanial activity (% reduction of parasite load) [18] | Percent inhibition of Leishmania infantum [19] | Percent antileishmanial activity (reduction of parasite load) [20] | T. cruzi parasite load reduction [21] | Reduction of T. cruzi parasite load [22] | Reduction of T. cruzi parasite load [23] | other results
COc1ccc2nc3cc(Cl)ccc3c(NCCCN(CCCNc3c4ccc(Cl)cc4nc4ccc(OC)cc34)C(=O)C(CCCCN)NC(=O)OC(C)(C)C)c2c1 (stereo not given) | > 500 nM | 0% | 100% | 100% | 0% | 40% | 0% | 100% | 100% | 100% | 100% | 0% | 40% | 0% | 99% | 40% | 90% | –
COc1ccc2nc3cc(Cl)ccc3c(NCCCCN(CCCNc3c4ccc(Cl)cc4nc4ccc(OC)cc34)C(=O)C(C)NC(=O)OC(C)(C)C)c2c1 (stereo not given) | 330 nM | 0% | 100% | 100% | 0% | 0% | 0% | 100% | 100% | 100% | 100% | 40% | 70% | 20% | 90% | 20% | 70% | –
COc1ccc2nc3cc(Cl)ccc3c(NCCCN(CCCNc3c4ccc(Cl)cc4nc4ccc(OC)cc34)C(=O)C(CC(=O)OCC3c4ccccc4-c4ccccc43)NC(=O)OC(C)(C)C)c2c1 (stereo not given) | 230 nM | 0% | 0% | 0% | 0% | 0% | 0% | 100% | 100% | 100% | 100% | 0% | 20% | 0% | 40% | 0% | 0% | –

Now from value to molecule, other results behind:

IC50 [9] | Structure (SMILES) | Antileishmanial activity (% reduction of parasite load) [3] | cytotoxicity at 12.5 µM [5] | cytotoxicity at 25 µM [6] | cytotoxicity at 3.13 µM [7] | cytotoxicity at 6.25 µM [8] | Parasite load reduction [10] | Inhibition of parasite multiplication [14] | Inhibition of parasite multiplication [15] | Percent inhibition of parasite multiplication [16] | Parasite growth inhibition [17] | Antileishmanial activity (% reduction of parasite load) [18] | Percent inhibition of Leishmania infantum [19] | Percent antileishmanial activity (reduction of parasite load) [20] | T. cruzi parasite load reduction [21] | Reduction of T. cruzi parasite load [22] | Reduction of T. cruzi parasite load [23] | other results
55 nM | COc1ccc2nc3cc(Cl)ccc3c(NCCCNCCCNc3c4ccc(Cl)cc4nc4ccc(OC)cc34)c2c1 | 40% | 100% | 100% | 100% | 100% | 60% | 100% | 100% | 100% | 100% | – | – | – | – | – | – | Cytotoxicity [1]: Toxic; Cytotoxicity [2]: Toxic; Cytotoxicity [4]: Toxic; Cytotoxicity [11]: Toxic; Cytotoxicity [12]: Toxic; Cytotoxicity [13]: Toxic
> 500 nM | COc1ccc2nc3cc(Cl)ccc3c(NCCCN(CCCNc3c4ccc(Cl)cc4nc4ccc(OC)cc34)C(=O)C(C)N)c2c1 (stereo not given) | 0% | 100% | 100% | 20% | 40% | 0% | 100% | 100% | 100% | 100% | 0% | 0% | 0% | 0% | 0% | 0% | –
